Experimental data taken from ChEMBL document CHEMBL4393712, “Discovery of chalcone-modified estradiol analogs as antitumour agents that Inhibit tumour angiogenesis and epithelial to mesenchymal transition” (Eur J Med Chem, 2019).
Active and inactive are the calls of the source. The calls are words filed in the database; no cut-off is given here.

Columns and labels:
[1] = test system: ECa-109 cell line; assay: Antitumour activity against human EC109 cells assessed as cell growth inhibition measured after 72 hrs by SRB assay; type: functional, cell-based; conditions: ECa-109, 72 h
In short: (§1)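 Exponentially growing cells trypsinized, seeded at 5 × 10^4 cells/mL in 96-well plates, cultured overnight, then exposed to compounds for 72 h. Cells fixed with 10% TCA 1 h, stained with SRB 15 min, dye dissolved in Tris-HCl, absorbance read; 50% growth-inhibitory concentration calculated.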

[2] = test system: B16; assay: Antitumour activity against mouse B16 cells assessed as cell growth inhibition measured after 72 hrs by SRB assay; type: functional, cell-based; conditions: B16, 72 h; in short: as §1
[3] = test system: HUVEC; assay: Cytotoxicity against HUVEC assessed as reduction in cell viability measured after 48 to 72 hrs by MTT assay; type: cell-based; conditions: human
In short: (§2)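 Cells seeded at 3 × 10^3 per well in 96-well plates, incubated overnight, then given fresh medium with a range of drug concentrations for 48 h or 72 h. MTT added (final 500 µg/mL) for 4 h, formazan dissolved in DMSO, absorbance at 570 nm; IC50 derived. Mean ± SD of 3 independent tests.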

[4] = test system: MGC-803; assay: Antitumour activity against human MGC803 cells assessed as cell growth inhibition measured after 72 hrs by SRB assay; type: functional, cell-based; conditions: MGC-803, 72 h; in short: as §1
[5] = test system: GES1; assay: Cytotoxicity against human GES-1 cells assessed as reduction in cell viability measured after 48 to 72 hrs by MTT assay; type: cell-based; in short: as §2
[6] = test system: Chorioallantoic membrane; assay: Antiangiogenic activity in chicken chorioallantoic membrane assessed as reduction in neovascularization at 50 ug/ml measured after 72 hrs by CAM assay; type: functional; conditions: Gallus gallus
In short: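 Fertilized chicken eggs incubated 6 days at 37 °C; shell windowed and CAM treated (compounds and controls at […] as printed; saline vehicle control). Eggs re-incubated humidified; membranes fixed and harvested after 72 h. Angiogenesis scored by counting blood vessels and imaging neovascular zones; ten eggs per group.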

[7] = Toxicity in nude mouse xenografted with human MCF7 cells assessed as liver edema at 45 mg/kg/day, ip administered for 21 days by HE staining analysis; type: organism-based; conditions: in vivo, 504 h
[8] = Hepatotoxicity in nude mouse xenografted with human MCF7 cells assessed as increase in serum alanine transaminase level at 45 mg/kg/day, ip administered for 21 days by biochemical automatic analyzer; type: toxicity, organism-based; conditions: in vivo, 504 h
[9] = test system: PC-3; assay: Cytotoxicity against human PC3 cells assessed as reduction in cell viability measured after 48 to 72 hrs by MTT assay; type: cell-based; in short: as §2
[10] = test system: MGC-803; assay: Cytotoxicity against human MGC803 cells assessed as reduction in cell viability measured after 48 to 72 hrs by MTT assay; type: cell-based; in short: as §2
[11] = test system: SK-N-SH; assay: Antitumour activity against human SK-N-SH cells assessed as cell growth inhibition measured after 72 hrs by SRB assay; type: functional, cell-based; in short: as §1
[12] = Hepatotoxicity in nude mouse xenografted with human MCF7 cells assessed as increase in serum aspartate transaminase level at 45 mg/kg/day, ip administered for 21 days by automatic biochemical analyzer; type: toxicity, organism-based; conditions: in vivo, 504 h
[13] = Hepatotoxicity in nude mouse xenografted with human MCF7 cells assessed as increase in serum alkaline phosphatase level at 45 mg/kg/day, ip administered for 21 days by biochemical automatic analyzer; type: toxicity, organism-based; conditions: in vivo, 504 h
[14] = test system: SMMC-7721; assay: Antitumour activity against human SMMC7721 cells assessed as cell growth inhibition measured after 72 hrs by SRB assay; type: functional, cell-based; conditions: SMMC-7721, 72 h; in short: as §1
[15] = Toxicity in nude mouse xenografted with human MCF7 cells assessed as decrease in body weight at 45 mg/kg/day, ip administered for 21 days; type: organism-based; conditions: in vivo, 504 h
In short: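 Nude mice (male/female, 4–6 weeks) injected subcutaneously in right forelimb with 5 × 10^7 MCF-7 cells in 200 µL saline; at mean tumour 100 mm3 randomized (n = 5/group): saline 0.2 mL/day, 22.5 or 45 mg/kg/day ip for 21 days. Body weight and tumour volume (length × width²/2) every other day; tumours weighed at day 21.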

[16] = test system: A549; assay: Antitumour activity against human A549 cells assessed as cell growth inhibition measured after 72 hrs by SRB assay; type: functional, cell-based; conditions: A549, 72 h; in short: as §1

## COc1cc2c(cc1O)CC[C@@H]1[C@@H]2CC[C@]2(C)[C@@H](O)CC[C@@H]12 [2-METHOXYESTRADIOL]
[1]
  IC50: 4.1 µM
[2]
  IC50: 3.4 µM
[3]
  Activity: Toxic
[4]
  IC50: 4 µM
[5]
  Activity: Toxic
[6]
  inhibition: Active
[7]
  Activity: Toxic
[8]
  Activity: Toxic
[9]
  Activity: Toxic
[10]
  Activity: Toxic
[11]
  IC50: 1600 nM
[12]
  Activity: Toxic
[13]
  Activity: Toxic
[14]
  IC50: 8.4 µM
[15]
  Activity: Toxic
[16]
  IC50: 1100 nM
